The values below come from ChEMBL document CHEMBL1124397, “A novel class of "GABAergic" agents: 1-aryl-3-(aminoalkylidene)oxindoles” (J Med Chem, 1989).

Structures are written as SMILES.

Test system in one assay: not listed separately
The assay can be described thus: Ability to displace [3H]flunitrazepam ([3H]-FNP) binding to mouse brain after intraperitoneal administration at a dose 320 umol/kg. In kind it is functional, organism-based. As to conditions: at 320 µmol/kg. The procedure, abridged: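 Mice in groups of five got test agent or vehicle ip 1 h before iv [3H]FNP at 200 μCi/kg, then were killed 20 min later by cervical dislocation. Brains were frozen and homogenized in 40 volumes of ice-cold 50 mM Tris-HCl pH 7.7. Triplicate samples were filtered on glass fiber, washed with cold buffer and counted. Bound label is expressed as % of vehicle-treated mice.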
`CN(C)/C=C1\C(=O)N(c2cccc(C#N)c2)c2ccccc21` came in with a [3H]flunitrazepam binding of 192%.

`CN(C)/C=C1\C(=O)N(c2cccc(Cl)c2)c2c(Cl)cccc21` registered a [3H]flunitrazepam binding of 169%. Same read-out and setting: to `O=C1/C(=C\N2CCOCC2)c2ccccc2N1c1cccc(Cl)c1` belongs 121%.

A further assay addresses GABA-A receptor; anion channel (Rattus norvegicus) (UniProt O09028+P15431+P18506+P18508+P19969+P20236+P23574+P23576+P28471+P28473+P30191+P62813+P63079+P63138+Q91ZM7+Q9ES14). Nature of the assay: Antagonism of mercaptopropionic acid (MPA) induced convulsions in mouse. In kind it is functional, organism-based.
Details: not given
With `COc1ccc(N2C(=O)/C(=C\N(C)C)c3ccccc32)cc1C`, the median effective dose (ED50) (usually the dose that gives a 50% effect, or the effect in half of the subjects) came out at 9.1 mg/kg.

Turning to `CSc1ccc(N2C(=O)/C(=C\N(C)C)c3ccccc32)cc1`, the 50% effective dose (ED50) is 56 mg/kg.

On to `CCN(/C=C1\C(=O)N(c2cccc(Cl)c2)c2ccccc21)CC`, for which the ED50 came to 18 mg/kg.

Compound `Oc1c(/C=N/Cc2ccccc2)c2ccccc2n1-c1cccc(Cl)c1` displayed an ED50 of more than 100 mg/kg.

`COc1ccc(N2C(=O)/C(=C(/C)N(C)C)c3ccccc32)cc1Cl` showed an ED50 of 2.8 mg/kg. In turn, `CC(=N)c1c(O)n(-c2ccccc2)c2cc(Cl)ccc12` came in with a median effective dose (ED50) of more than 56 mg/kg.

As for `CCc1cccc(N2C(=O)/C(=C\N(C)C)c3ccccc32)c1`, the 50% effective dose (ED50) is 14.1 mg/kg. The compound `CN(C)/C=C1\C(=O)N(c2cccc(C#N)c2)c2ccccc21` showed a 50% effective dose (ED50) of more than 100 mg/kg.

The compound `CN(C)/C=C1\C(=O)N(c2cccc(Cl)c2)c2c(Cl)cccc21` displayed a 50% effective dose (ED50) of more than 100 mg/kg. In turn, `CN(C)/C=C1\C(=O)N(c2cccc(O)c2)c2ccccc21` had a median effective dose (ED50) of more than 100 mg/kg. Still for that read-out and setting: for `O=C1/C(=C\N2CCOCC2)c2ccccc2N1c1cccc(Cl)c1` the value was more than 100 mg/kg. `Cc1ccc(N2C(=O)/C(=C\N(C)C)c3ccccc32)cc1` came in with an ED50 of 56 mg/kg. For the compound `COc1ccc(-n2c(O)c(C3=NCCC3)c3ccccc32)cc1F`, the ED50 turned out to be 56 mg/kg. On the same count and under the same terms, for `COc1ccc(N2C(=O)/C(=C(/C)N(C)C)c3ccccc32)cc1` the value was more than 100 mg/kg. Turning to `COc1c(C)cc(N2C(=O)/C(=C\N(C)C)c3ccccc32)cc1Cl`, the 50% effect level (ED50) was put at a dose of 15.3 mg/kg. In turn, `CN(C)/C=C1\C(=O)N(c2cccc(F)c2)c2ccccc21` displayed a median effective dose (ED50) of 39.9 mg/kg. `CN(C)/C=C1\C(=O)N(c2ccccc2)c2cc(Cl)ccc21` showed an ED50 of more than 100 mg/kg.

Consider `CN(C)/C(=C1\C(=O)N(c2cccc(Cl)c2)c2ccccc21)c1ccccc1`, for which the ED50 was more than 100 mg/kg. In turn, `COc1ccc2c(c1)/C(=C/N(C)C)C(=O)N2c1cccc(Cl)c1` returned a median effective dose (ED50) of more than 100 mg/kg. Still for that read-out and setting: to `CCCN(/C=C1\C(=O)N(c2cccc(Cl)c2)c2ccccc21)CCC` belongs more than 100 mg/kg; to `O=C1/C(=C\N2CCCC2)c2ccccc2N1c1cccc(Cl)c1`, more than 100 mg/kg; to `C/C(=C1/C(=O)N(c2ccccc2)c2cc(Cl)ccc21)N(C)C`, 35.9 mg/kg.

In turn, `CN(C)/C=C1\C(=O)N(c2ccc(Cl)cc2)c2ccccc21` came in with an ED50 of more than 100 mg/kg. On the same count and under the same terms, to `CN(C)/C=C1\C(=O)N(c2cccc(C=O)c2)c2ccccc21` belongs more than 100 mg/kg.

For `CN(C)/C=C1\C(=O)N(c2cccc(Br)c2)c2ccccc21`, the ED50 was more than 100 mg/kg.

Consider `CCOc1cccc(N2C(=O)/C(=C\N(C)C)c3ccccc32)c1`, for which the ED50 was found to be 27.9 mg/kg.

`CN(C)/C=C1\C(=O)N(c2cccc(Cl)c2)c2cc(Cl)ccc21` gave an ED50 of more than 100 mg/kg. As for `CN(C)/C=C1\C(=O)N(c2cccc(Cl)c2)c2ccc(Cl)cc21`, the median effective dose (ED50) is more than 100 mg/kg. On to `CN(C)/C=C1\C(=O)N(c2ccc(N(C)C)cc2)c2ccccc21`, for which the ED50 was more than 100 mg/kg. The compound `CCO/C=C1\C(=O)N(c2cccc(Cl)c2)c2ccccc21` returned an ED50 of more than 100 mg/kg. Same read-out and setting: to `C/C(=C1/C(=O)N(c2cccc(C)c2)c2ccccc21)N(C)C` belongs 17.8 mg/kg. Still for that read-out and setting: for `Cc1ccccc1N1C(=O)/C(=C\N(C)C)c2ccccc21` the value was 18 mg/kg; for `CN(C)/C=C1\C(=O)N(c2cccc(Cl)c2)c2cccc(Cl)c21`, more than 100 mg/kg; for `N=C(c1c(O)n(-c2cccc(Cl)c2)c2ccccc12)C(F)(F)F`, more than 56 mg/kg. As for `CN(C)/C=C1\C(=O)N(c2cccc(C(=O)N(C)C)c2)c2ccccc21`, the ED50 is more than 100 mg/kg. Same read-out and setting: to `Oc1c(C2=NCCCCC2)c2ccccc2n1-c1ccccc1` belongs more than 100 mg/kg; to `CN(C)/C=C1\C(=O)N(c2cccc(-c3ccccc3)c2)c2ccccc21`, more than 100 mg/kg. The same measure, in the same setting: for `CCC/N=C/c1c(O)n(-c2cccc(Cl)c2)c2ccccc12` the value was more than 56 mg/kg.

`CN(C)/C=C1\C(=O)N(c2ccccc2)c2ccccc21` yielded an ED50 of more than 100 mg/kg.
